# Key:
# Assay type in all cases: functional
# DU-145 = assay: Antiproliferative activity against human DU145 cells after 48 hrs by sulforhodamine B assay; details: DU-145, 48 h
# How it was run: (§1)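 Cells grown in RPMI 1640 with 5% FBS and 2 mM L-glutamine, plated at 5000–40,000 cells/well and preincubated 24 h at 37 °C, 5% CO2. Five drug concentrations (10-fold or ½-log dilutions from DMSO stocks) applied for 48 h. TCA-fixed (final 10% adherent, 16% suspension), SRB-stained, A515 read. Growth versus time-zero and control wells gave GI50, TGI, LC50.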
# OVCAR-5 = assay: Antiproliferative activity against human OVCAR5 cells after 48 hrs by sulforhodamine B assay; details: OVCAR-5, 48 h; how it was run: as §1
# SK-MEL-28 = assay: Antiproliferative activity against human SK-MEL-28 cells after 48 hrs by sulforhodamine B assay; details: SK-MEL-28, 48 h; how it was run: as §1
# NCI/ADR-RES = assay: Antiproliferative activity against human NCI/ADR-RES cells after 48 hrs by sulforhodamine B assay; how it was run: as §1
# SF-295 = assay: Antiproliferative activity against human SF295 cells after 48 hrs by sulforhodamine B assay; details: SF-295, 48 h; how it was run: as §1
# OVCAR-3 = assay: Antiproliferative activity against human OVCAR3 cells after 48 hrs by sulforhodamine B assay; details: OVCAR-3, 48 h; how it was run: as §1
# SN12C = assay: Antiproliferative activity against human SN12C cells after 48 hrs by sulforhodamine B assay; how it was run: as §1
# PC-3 = assay: Antiproliferative activity against human PC3 cells after 48 hrs by sulforhodamine B assay; details: PC-3, 48 h; how it was run: as §1
# MOLT-4 = assay: Antiproliferative activity against human MOLT4 cells after 48 hrs by sulforhodamine B assay; details: MOLT-4, 48 h; how it was run: as §1
# COLO 205 = assay: Antiproliferative activity against human COLO205 cells after 48 hrs by sulforhodamine B assay; details: COLO 205, 48 h; how it was run: as §1
# NCI-H522 = assay: Antiproliferative activity against human NCI-H522 cells after 48 hrs by sulforhodamine B assay; details: NCI-H522, 48 h; how it was run: as §1
# Malme-3M = assay: Antiproliferative activity against human MALME-3M cells after 48 hrs by sulforhodamine B assay; how it was run: as §1
# UO-31 = assay: Antiproliferative activity against human UO31 cells after 48 hrs by sulforhodamine B assay; details: UO-31, 48 h
# How it was run: (§2)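 Cells in RPMI 1640 with 5% FBS and 2 mM L-glutamine were seeded at 5000–40,000/well according to doubling time and preincubated 24 h at 37 °C in 5% CO2. Time-zero plates were TCA-fixed when drug was added. Five 10-fold or ½-log dilutions from DMSO stocks were added for 48 h. After SRB staining, A515 was read and GI50 derived from [(Ti−Tz)/(C−Tz)]×100 = 50.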
# KM12 = assay: Antiproliferative activity against human KM12 cells after 48 hrs by sulforhodamine B assay; details: KM12, 48 h; how it was run: as §1
# HOP-62 = assay: Antiproliferative activity against human HOP62 cells after 48 hrs by sulforhodamine B assay; details: HOP-62, 48 h; how it was run: as §1
# U-251 = assay: Antiproliferative activity against human U251 cells after 48 hrs by sulforhodamine B assay; details: U-251, 48 h; how it was run: as §2
# NCI-H322M = assay: Antiproliferative activity against human NCI-H322M cells after 48 hrs by sulforhodamine B assay; how it was run: as §1
# A549 = assay: Antiproliferative activity against human A549 cells after 48 hrs by sulforhodamine B assay; details: A549, 48 h; how it was run: as §1
# SNB-75 = assay: Antiproliferative activity against human SNB75 cells after 48 hrs by sulforhodamine B assay; details: SNB-75, 48 h; how it was run: as §2
# SW-620 = assay: Antiproliferative activity against human SW620 cells after 48 hrs by sulforhodamine B assay; details: SW-620, 48 h; how it was run: as §2
# LOX IMVI = assay: Antiproliferative activity against human LOXIMVI cells after 48 hrs by sulforhodamine B assay; how it was run: as §1
# A498 = assay: Antiproliferative activity against human A498 cells after 48 hrs by sulforhodamine B assay; details: A498, 48 h; how it was run: as §1
# T47D = assay: Antiproliferative activity against human T47D cells after 48 hrs by sulforhodamine B assay; how it was run: as §2
# MCF7 = assay: Antiproliferative activity against human MCF7 cells after 48 hrs by sulforhodamine B assay; details: MCF7, 48 h; how it was run: as §1
# SF-539 = assay: Antiproliferative activity against human SF539 cells after 48 hrs by sulforhodamine B assay; details: SF-539, 48 h; how it was run: as §1
# [1] = Antiproliferative activity against human HCC2998 cells after 48 hrs by sulforhodamine B assay; details: HCC 2998, 48 h; how it was run: as §1
# UACC-257 = assay: Antiproliferative activity against human UACC257 cells after 48 hrs by sulforhodamine B assay; details: UACC-257, 48 h; how it was run: as §2
# HCT-15 = assay: Antiproliferative activity against human HCT15 cells after 48 hrs by sulforhodamine B assay; details: HCT-15, 48 h; how it was run: as §1
# HOP-92 = assay: Antiproliferative activity against human HOP92 cells after 48 hrs by sulforhodamine B assay; details: HOP-92, 48 h; how it was run: as §1
# [2] = read-out: pLC50 (the source's name) (converted)
smiles,measurement,setting,value
CN1CCN(CCCn2c(=O)c3sc4ncccc4c3n3nnc(-c4ccccc4)c23)CC1,GI50,DU-145,5.89 µM
same,LC50,DU-145,25.1 µM
same,TGI,DU-145; read-out: pTGI (converted),12.3 µM
same,GI50,OVCAR-5,8.91 µM
same,LC50,OVCAR-5,32.4 µM
same,TGI,OVCAR-5; read-out: pTGI (converted),17 µM
same,GI50,SK-MEL-28,8.71 µM
same,LC50,SK-MEL-28,28.2 µM
same,TGI,SK-MEL-28; read-out: pTGI (converted),15.8 µM
same,GI50,NCI/ADR-RES,7.24 µM
same,LC50,NCI/ADR-RES,28.2 µM
same,TGI,NCI/ADR-RES; read-out: pTGI (converted),14.1 µM
same,GI50,SF-295,5.62 µM
same,LC50,SF-295,26.9 µM
same,TGI,SF-295; read-out: pTGI (converted),12.3 µM
same,GI50,OVCAR-3,2.29 µM
same,LC50,OVCAR-3,20.4 µM
same,TGI,OVCAR-3; read-out: pTGI (converted),7.59 µM
same,GI50,SN12C,7.24 µM
same,LC50,SN12C,28.2 µM
same,TGI,SN12C; read-out: pTGI (converted),14.1 µM
same,GI50,PC-3,6.31 µM
same,LC50,PC-3,28.8 µM
same,TGI,PC-3; read-out: pTGI (converted),13.5 µM
same,GI50,MOLT-4,1.55 µM
same,LC50,MOLT-4,21.4 µM
same,TGI,MOLT-4; read-out: pTGI (converted),4.9 µM
same,GI50,COLO 205,7.41 µM
same,LC50,COLO 205,28.8 µM
same,TGI,COLO 205; read-out: pTGI (converted),14.5 µM
same,GI50,NCI-H522,7.24 µM
same,LC50,NCI-H522,28.8 µM
same,TGI,NCI-H522; read-out: pTGI (converted),14.5 µM
same,GI50,Malme-3M,9.33 µM
same,LC50,Malme-3M,33.9 µM
same,TGI,Malme-3M; read-out: pTGI (converted),17.8 µM
same,GI50,UO-31,5.13 µM
same,LC50,UO-31,28.2 µM
same,TGI,UO-31; read-out: pTGI (converted),12 µM
same,GI50,KM12,4.27 µM
same,LC50,KM12,24.5 µM
same,TGI,KM12; read-out: pTGI (converted),10.7 µM
same,GI50,HOP-62,8.13 µM
same,LC50,HOP-62,28.8 µM
same,TGI,HOP-62; read-out: pTGI (converted),15.5 µM
same,GI50,U-251,5.25 µM
same,LC50,U-251,24 µM
same,TGI,U-251; read-out: pTGI (converted),11.2 µM
same,GI50,NCI-H322M,6.17 µM
same,LC50,NCI-H322M,26.9 µM
same,TGI,NCI-H322M; read-out: pTGI (converted),12.9 µM
same,GI50,A549,6.76 µM
same,LC50,A549,28.2 µM
same,TGI,A549; read-out: pTGI (converted),13.8 µM
same,GI50,SNB-75,6.76 µM
same,LC50 (concentration killing 50% of starting cells),SNB-75,25.7 µM
same,TGI,SNB-75; read-out: pTGI (converted),13.2 µM
same,GI50,SW-620,5.37 µM
same,LC50,SW-620,24.5 µM
same,TGI,SW-620; read-out: pTGI (converted),11.5 µM
same,GI50,LOX IMVI,5.37 µM
same,CC50,LOX IMVI; [2],25.1 µM
same,TGI,LOX IMVI; read-out: pTGI (converted),11.5 µM
same,GI50,A498,0.158 µM
same,LC50,A498,21.9 µM
same,TGI,A498; read-out: pTGI (converted),9.33 µM
same,GI50,T47D,7.94 µM
same,LC50,T47D,31.6 µM
same,TGI,T47D; read-out: pTGI (converted),15.8 µM
same,GI50,MCF7,7.76 µM
same,LC50,MCF7,29.5 µM
same,TGI,MCF7; read-out: pTGI (converted),15.1 µM
same,GI50,SF-539,5.75 µM
same,LC50,SF-539,30.9 µM
same,TGI,SF-539; read-out: pTGI (converted),13.5 µM
same,GI50,[1],6.76 µM
same,LC50,[1],26.3 µM
same,TGI,[1]; read-out: pTGI (converted),13.5 µM
same,GI50,UACC-257,2.29 µM
same,LC50,UACC-257,20.4 µM
same,TGI,UACC-257; read-out: pTGI (converted),7.59 µM
same,GI50,HCT-15,6.17 µM
same,LC50,HCT-15,28.2 µM
same,TGI,HCT-15; read-out: pTGI (converted),13.2 µM
same,GI50,HOP-92,5.75 µM
same,CC50,HOP-92; [2],28.8 µM
same,TGI,HOP-92; read-out: pTGI (converted),12.9 µM

# From ChEMBL document CHEMBL2346608, “New annelated thieno[2,3-e][1,2,3]triazolo[1,5-a]pyrimidines, with potent anticancer activity, designed through VLAK protocol” (2013)
